Molecules are shown by their SMILES. Activity calls are given as the source filed them.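 The calls were made as follows, unless noted: active = growth inhibition above 25% in both replicates, a cutoff set 3 SD above the mean; inconclusive = above 25% in only one replicate; inactive = the rest.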

The nature of the first assay: S. cerevisiae growth inhibition in permissive medium (OD615), pilot counter-assay for S. cerevisiae lifespan shortening project, permissive growth control (AID 705). Conditions: OD615, 24 h, at 10 µM, hits give high values. The essentials: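 Material: engineered DeaD yeast; Compound: one dose 10 µM, DMSO 0.25% final; Detection: absorbance (optical density) at 615 nm; Buffer or medium: permissive raffinose/galactose medium; Timing: 24 h exposure, 30 °C.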
Take `COc1cc(OC)c(NC2c3ccccc3C(=O)N2c2cc(C)ccn2)cc1Cl` (stereo not drawn): the growth inhibition is -11.7% (inactive).

On to `CC(=O)Nc1ccc(NC(=O)CSc2nccn2Cc2ccccc2)cc1`, for which the growth inhibition is -0.94% (inactive).

On to `CCn1c(C(=O)NC(C)c2ccc3c(c2)OCCO3)cc2sccc21` (stereo not drawn), for which the growth inhibition is -7.09% (inactive).

Consider `Cn1c(Cn2c(=O)sc3ccccc32)nnc1SCC(=O)N1CCCC1`, for which the growth inhibition is -7.01% (inactive).

Turning to `CN1CCc2c(sc3c2C(=O)NC(c2ccc(-c4cccc(Cl)c4)o2)N3)C1` (stereo not drawn), the growth inhibition is 5% (inactive).

Regarding `NC(=O)C1CCN(CCCNC2CC(=O)N(Cc3ccc(N4CCCC4=O)cc3)C2=O)CC1` (stereo not drawn), the growth inhibition is -14.8% (inactive).

As to `O=C(NCCN1CCOCC1)c1ccc2c(c1)N(Cc1ccccc1)CCS2`, the growth inhibition is -1.33% (inactive).

Take `COc1ccc(C2C(C(=O)N3CCN(c4ccccc4)CC3)c3ccccc3C(=O)N2C)cc1OC` (stereo not drawn): the growth inhibition was -8.36% (inactive).

On to `CC(=O)Nc1ccc(S(=O)(=O)N2CCN(c3cc(C)ccc3C)CC2)cc1`, for which the growth inhibition is -14.3% (inactive).

For `COc1ccccc1NC(=O)CSc1ncn[nH]1`, the growth inhibition is -3.71% (inactive).

For the molecule `Cc1ccc(/C=N/n2c(C)nnc2C)cc1`, the growth inhibition is -5.29% (inactive).

On to `C=CCSC1=C(C#N)C(c2ccc(C(C)C)cc2)CC(=O)N1` (stereo not drawn), for which the growth inhibition is -11.6% (inactive).

As for `COc1ccccc1NC(=O)C1=C(C)Nc2nnnn2C1c1cccc(C)c1` (stereo not drawn), the growth inhibition is -13.2% (inactive).

Consider `CC(C)N1C(=O)CCC1C(=O)N1CCN(c2ccccn2)CC1` (stereo not drawn), for which the growth inhibition is -11.9% (inactive).

With `Cc1ccc(Cl)cc1N1CCN(C(=O)C2CCC(=O)N2C(C)C)CC1` (stereo not drawn), the growth inhibition was -2.15% (inactive).

On to `COc1ccc(Cl)cc1S(=O)(=O)n1ccnc1C(C)C`, for which the growth inhibition is -8.68% (inactive).

As for `COc1ccc(N2C(=O)CC(c3ccc(OC(C)C)cc3)C2=O)cc1` (stereo not drawn), the growth inhibition is -5.08% (inactive).

As to `COC(=O)CN1C(=O)C(O)(CC(=O)c2cccc(Br)c2)c2ccccc21` (stereo not drawn), the growth inhibition was -6.81% (inactive).

For `O=C1C(=O)N(CCCn2ccnc2)C(c2cccnc2)/C1=C(/O)c1ccc(Cl)cc1` (stereo not drawn), the growth inhibition was -11.6% (inactive).

Turning to `CCc1ccccc1S(=O)(=O)Cc1ccc(C(=O)N2CCN(c3ccccn3)CC2)o1`, the growth inhibition is -8.76% (inactive).

Consider `O=C(NC1CCCc2ccccc21)c1cccnc1` (stereo not drawn), for which the growth inhibition is -4.71% (inactive).

As for `Brc1ccc(-c2noc(CCc3ccccc3)n2)o1`, the growth inhibition was -9.63% (inactive).

On to `COc1cc2c(cc1OC)CN(Cc1cccs1)CC2`, for which the growth inhibition was -20.3% (inactive).

On to `Cc1ccc(C)c(NC(=O)CS(=O)(=O)c2cn(C)c3ccccc23)c1`, for which the growth inhibition was -7.22% (inactive).

As for `CCOc1ccc(S(=O)(=O)Nc2ccccc2C(=O)NCC2CCCO2)cc1` (stereo not drawn), the growth inhibition is -13% (inactive).

Regarding `CN1CCN(CCCNC(=O)c2ccc(CS(=O)(=O)c3ccc(Br)cc3)o2)CC1`, the growth inhibition is -7.34% (inactive).

Turning to `O=C(COC(=O)C1CC(=O)N(C2CCCCC2)C1)c1ccc(F)cc1` (stereo not drawn), the growth inhibition was -2.56% (inactive).

For `C=CCN1C(=O)c2oc3ccccc3c(=O)c2C1c1ccc(O)c(OC)c1` (stereo not drawn), the growth inhibition was 3.61% (inactive).

With `Cc1ccc(Oc2ccccc2)c(NC=O)c1`, the growth inhibition is -2.02% (inactive).

`Cc1c(C)n(C(=O)CSc2nncn2C)c2ccccc12`: the growth inhibition was 3.06% (inactive).

Take `Cc1ccc(C)c(Cn2c(CN(C)Cc3ccccc3)nc3c2c(=O)n(C)c(=O)n3C)c1`: the growth inhibition was -0.27% (inactive).

As for `Cc1noc(NS(=O)(=O)c2ccc(NC(=O)CSc3ncccn3)cc2)c1C`, the growth inhibition was -3.47% (inactive).

Regarding `C=CCOC(=O)C1=C(C)N(C)C(=O)NC1c1cc2c(cc1Br)OCO2` (stereo not drawn), the growth inhibition was 0.155% (inactive).

Take `CCOc1ccccc1Oc1c(C)oc2cc(OC(=O)N3CCOCC3)ccc2c1=O`: the growth inhibition is -12.9% (inactive).

For `COC(=O)CSc1nc(C)cc(Oc2ccccc2)n1`, the growth inhibition is -8.61% (inactive).

Turning to `Cc1noc(C)c1S(=O)(=O)N(CC(=O)N1CCc2ccccc21)c1ccc(C(C)C)cc1`, the growth inhibition is -4.56% (inactive).

As to `CSc1ccc(Cl)c(C(=O)NCc2ccco2)c1`, the growth inhibition was -3.93% (inactive).

Turning to `CSc1nnc(Cn2c(=O)sc3ccccc32)n1-c1ccccc1C`, the growth inhibition is -14.4% (inactive).

Turning to `CCCC(=O)C1=C(O)C(C(=O)OC)C(C)(C)CC1=Nc1ccccc1` (stereo not drawn), the growth inhibition is -12.6% (inactive).

The next assay is described as follows: S. cerevisiae growth inhibition in restrictive medium, OD615, pilot screen, restrictive growth control, yeast lifespan reduction project (AID 706;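 active = growth inhibition above a set limit, 3 SD over mean compound inhibition, in both replicates, cut at about 43% in these data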;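 also: modified DeaD lifespan yeast strain shifted to restrictive glucose medium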). Conditions: OD615, 48 h, at 10 µM, hits give high values. The method, boiled down: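 Buffer or medium: restrictive glucose medium (CSMM-D); test system: modified S. cerevisiae; doses: single dose of 10 µM compound final, 0.25% DMSO; schedule: 48 h compound exposure at 30 °C; detection: absorbance (optical density) measured at 615 nm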
In the case of `COc1cc(OC)c(NC2c3ccccc3C(=O)N2c2cc(C)ccn2)cc1Cl` (stereo not drawn), the growth inhibition is -3.74% (inactive).

With `CC(=O)Nc1ccc(NC(=O)CSc2nccn2Cc2ccccc2)cc1`, the growth inhibition is 3.38% (inactive).

`CCn1c(C(=O)NC(C)c2ccc3c(c2)OCCO3)cc2sccc21` (stereo not drawn): the growth inhibition is -9.22% (inactive).

`Cn1c(Cn2c(=O)sc3ccccc32)nnc1SCC(=O)N1CCCC1`: the growth inhibition is -4.62% (inactive).

As to `CN1CCc2c(sc3c2C(=O)NC(c2ccc(-c4cccc(Cl)c4)o2)N3)C1` (stereo not drawn), the growth inhibition is 3.19% (inactive).

For the molecule `NC(=O)C1CCN(CCCNC2CC(=O)N(Cc3ccc(N4CCCC4=O)cc3)C2=O)CC1` (stereo not drawn), the growth inhibition is -4.07% (inactive).

On to `O=C(NCCN1CCOCC1)c1ccc2c(c1)N(Cc1ccccc1)CCS2`, for which the growth inhibition was -3.97% (inactive).

As for `COc1ccc(C2C(C(=O)N3CCN(c4ccccc4)CC3)c3ccccc3C(=O)N2C)cc1OC` (stereo not drawn), the growth inhibition was -14.2% (inactive).

`CC(=O)Nc1ccc(S(=O)(=O)N2CCN(c3cc(C)ccc3C)CC2)cc1`: the growth inhibition was -36% (inactive).

As for `COc1ccccc1NC(=O)CSc1ncn[nH]1`, the growth inhibition is -11% (inactive).

For the molecule `Cc1ccc(/C=N/n2c(C)nnc2C)cc1`, the growth inhibition is -2.88% (inactive).

Regarding `C=CCSC1=C(C#N)C(c2ccc(C(C)C)cc2)CC(=O)N1` (stereo not drawn), the growth inhibition is 8.41% (inactive).

`COc1ccccc1NC(=O)C1=C(C)Nc2nnnn2C1c1cccc(C)c1` (stereo not drawn): the growth inhibition was -18.7% (inactive).

As to `CC(C)N1C(=O)CCC1C(=O)N1CCN(c2ccccn2)CC1` (stereo not drawn), the growth inhibition was -15.7% (inactive).

Regarding `Cc1ccc(Cl)cc1N1CCN(C(=O)C2CCC(=O)N2C(C)C)CC1` (stereo not drawn), the growth inhibition was -5.95% (inactive).

As to `COc1ccc(Cl)cc1S(=O)(=O)n1ccnc1C(C)C`, the growth inhibition was -13% (inactive).

Turning to `COc1ccc(N2C(=O)CC(c3ccc(OC(C)C)cc3)C2=O)cc1` (stereo not drawn), the growth inhibition is -8.6% (inactive).

`COC(=O)CN1C(=O)C(O)(CC(=O)c2cccc(Br)c2)c2ccccc21` (stereo not drawn): the growth inhibition was -10.7% (inactive).

`O=C1C(=O)N(CCCn2ccnc2)C(c2cccnc2)/C1=C(/O)c1ccc(Cl)cc1` (stereo not drawn): the growth inhibition was -4.88% (inactive).

As for `CCc1ccccc1S(=O)(=O)Cc1ccc(C(=O)N2CCN(c3ccccn3)CC2)o1`, the growth inhibition was -27% (inactive).

As for `O=C(NC1CCCc2ccccc21)c1cccnc1` (stereo not drawn), the growth inhibition was -1.41% (inactive).

Take `Brc1ccc(-c2noc(CCc3ccccc3)n2)o1`: the growth inhibition is 2.66% (inactive).

`COc1cc2c(cc1OC)CN(Cc1cccs1)CC2`: the growth inhibition was -28.9% (inactive).

As to `Cc1ccc(C)c(NC(=O)CS(=O)(=O)c2cn(C)c3ccccc23)c1`, the growth inhibition was 2.97% (inactive).

Take `CCOc1ccc(S(=O)(=O)Nc2ccccc2C(=O)NCC2CCCO2)cc1` (stereo not drawn): the growth inhibition is -16.7% (inactive).

In the case of `CN1CCN(CCCNC(=O)c2ccc(CS(=O)(=O)c3ccc(Br)cc3)o2)CC1`, the growth inhibition is -12.5% (inactive).

For the molecule `O=C(COC(=O)C1CC(=O)N(C2CCCCC2)C1)c1ccc(F)cc1` (stereo not drawn), the growth inhibition is 0.43% (inactive).

On to `C=CCN1C(=O)c2oc3ccccc3c(=O)c2C1c1ccc(O)c(OC)c1` (stereo not drawn), for which the growth inhibition is 3.18% (inactive).

Regarding `Cc1ccc(Oc2ccccc2)c(NC=O)c1`, the growth inhibition is 11.4% (inactive).

Take `Cc1c(C)n(C(=O)CSc2nncn2C)c2ccccc12`: the growth inhibition was 12.8% (inactive).

For `Cc1ccc(C)c(Cn2c(CN(C)Cc3ccccc3)nc3c2c(=O)n(C)c(=O)n3C)c1`, the growth inhibition is -21.5% (inactive).

As for `Cc1noc(NS(=O)(=O)c2ccc(NC(=O)CSc3ncccn3)cc2)c1C`, the growth inhibition was -2.18% (inactive).

With `C=CCOC(=O)C1=C(C)N(C)C(=O)NC1c1cc2c(cc1Br)OCO2` (stereo not drawn), the growth inhibition was -0.035% (inactive).

As to `CCOc1ccccc1Oc1c(C)oc2cc(OC(=O)N3CCOCC3)ccc2c1=O`, the growth inhibition is -3.33% (inactive).

Take `COC(=O)CSc1nc(C)cc(Oc2ccccc2)n1`: the growth inhibition is -5.81% (inactive).

As to `Cc1noc(C)c1S(=O)(=O)N(CC(=O)N1CCc2ccccc21)c1ccc(C(C)C)cc1`, the growth inhibition was -7.38% (inactive).

Turning to `CSc1ccc(Cl)c(C(=O)NCc2ccco2)c1`, the growth inhibition was 8.44% (inactive).

On to `CSc1nnc(Cn2c(=O)sc3ccccc32)n1-c1ccccc1C`, for which the growth inhibition is -4% (inactive).

On to `CCCC(=O)C1=C(O)C(C(=O)OC)C(C)(C)CC1=Nc1ccccc1` (stereo not drawn), for which the growth inhibition was -6.79% (inactive).

For the origin of these results see PubChem BioAssay.
